Drawing on ChEMBL document CHEMBL1955814, “Tailoring of integrin ligands: probing the charge capability of the metal ion-dependent adhesion site” (J Med Chem, 2012), this text covers Papp and IC50 for 14 compounds.

Data set [1] in a line: Apparent permeability across human Caco2 cells after 30 to 150 mins. Format: ADME, cell-based. The following applies: Caco-2. The gist of the method: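 Caco-2 monolayers, passage 52−60, grown 21−23 days on polycarbonate inserts (0.4 μm pores, 1.1 cm²) until TEER stable at 300−500 Ω cm². Apical-to-basolateral transport at 37 °C with shaking after 30 min buffer preincubation. Basolateral samples at 30, 60, 90, 120 and 150 min, replaced with fresh buffer. Mass balance done per compound.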
Background: Caco-2 monolayers are a common model of the intestinal barrier.

For data set [2], the target named is Integrin alpha-IIb/beta-3 (Homo sapiens, UniProt P05106+P08514). Nature of the data set: Displacement of extracellular matrix protein fibrinogen from human integrin alpha2bbeta3 after 1 hr by competitive ELISA. It counts as protein-complex assay. The gist of the method:
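Plates coated overnight at 4 °C with 10 μg/mL fibrinogen in carbonate buffer pH 9.6, blocked with 1% BSA in Tris buffer containing 1 mM Ca2+, Mg2+ and Mn2+. Inhibitor (0.00013−10 μM final) plus 2.5 μg/mL final soluble human αIIbβ3 for 1 h at RT. Bound integrin detected with anti-CD41b and peroxidase secondary antibody, A450.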
On the technique in general: In an ELISA, binding on a coated surface is turned into a signal by an enzyme label.

Integrin alpha-IIb/beta-3, sequence (P05106 27-788 limits assumed): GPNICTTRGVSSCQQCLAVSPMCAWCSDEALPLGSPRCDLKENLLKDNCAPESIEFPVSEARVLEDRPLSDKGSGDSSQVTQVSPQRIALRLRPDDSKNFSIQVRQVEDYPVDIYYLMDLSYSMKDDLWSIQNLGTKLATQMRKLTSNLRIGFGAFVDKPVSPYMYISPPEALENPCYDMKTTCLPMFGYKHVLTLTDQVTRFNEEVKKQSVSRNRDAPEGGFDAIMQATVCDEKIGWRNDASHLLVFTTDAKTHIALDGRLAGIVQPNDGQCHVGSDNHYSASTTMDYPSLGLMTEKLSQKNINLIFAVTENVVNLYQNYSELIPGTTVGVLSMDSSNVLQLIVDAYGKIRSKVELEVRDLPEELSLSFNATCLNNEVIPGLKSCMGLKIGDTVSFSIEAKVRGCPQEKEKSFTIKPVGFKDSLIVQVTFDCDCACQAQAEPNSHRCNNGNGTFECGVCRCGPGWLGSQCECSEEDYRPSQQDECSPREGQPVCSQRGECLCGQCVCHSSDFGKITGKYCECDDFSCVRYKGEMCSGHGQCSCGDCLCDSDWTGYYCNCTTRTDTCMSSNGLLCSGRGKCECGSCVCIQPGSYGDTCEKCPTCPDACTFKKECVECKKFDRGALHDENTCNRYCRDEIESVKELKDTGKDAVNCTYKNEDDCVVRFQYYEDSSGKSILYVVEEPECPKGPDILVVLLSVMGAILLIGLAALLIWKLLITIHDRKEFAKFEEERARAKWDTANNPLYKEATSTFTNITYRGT
Integrin alpha-IIb/beta-3, sequence (P08514 32-887 limits assumed): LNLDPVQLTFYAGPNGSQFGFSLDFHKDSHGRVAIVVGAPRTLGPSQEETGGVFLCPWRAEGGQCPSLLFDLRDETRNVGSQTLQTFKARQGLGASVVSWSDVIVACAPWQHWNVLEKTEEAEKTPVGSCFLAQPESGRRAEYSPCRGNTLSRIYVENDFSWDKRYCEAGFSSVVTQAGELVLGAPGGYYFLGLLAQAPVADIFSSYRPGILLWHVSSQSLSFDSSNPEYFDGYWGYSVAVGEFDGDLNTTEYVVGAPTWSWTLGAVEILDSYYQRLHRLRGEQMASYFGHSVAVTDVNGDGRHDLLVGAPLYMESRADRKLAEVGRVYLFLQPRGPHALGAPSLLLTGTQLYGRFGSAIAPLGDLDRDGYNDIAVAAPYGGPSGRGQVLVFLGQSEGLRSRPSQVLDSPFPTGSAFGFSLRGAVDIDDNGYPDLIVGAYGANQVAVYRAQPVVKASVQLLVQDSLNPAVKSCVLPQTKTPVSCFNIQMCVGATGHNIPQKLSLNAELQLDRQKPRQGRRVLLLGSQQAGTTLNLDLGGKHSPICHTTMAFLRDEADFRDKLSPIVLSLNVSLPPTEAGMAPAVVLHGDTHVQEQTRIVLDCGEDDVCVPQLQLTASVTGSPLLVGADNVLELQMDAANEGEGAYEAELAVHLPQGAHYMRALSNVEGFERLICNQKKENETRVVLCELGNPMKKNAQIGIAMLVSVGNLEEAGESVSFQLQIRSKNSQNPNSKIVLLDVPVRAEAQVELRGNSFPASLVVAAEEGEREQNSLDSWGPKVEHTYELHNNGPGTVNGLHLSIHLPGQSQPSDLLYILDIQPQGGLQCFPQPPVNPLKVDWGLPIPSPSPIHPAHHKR
Integrin alpha-IIb/beta-3, sequence (P08514 891-1039 limits assumed): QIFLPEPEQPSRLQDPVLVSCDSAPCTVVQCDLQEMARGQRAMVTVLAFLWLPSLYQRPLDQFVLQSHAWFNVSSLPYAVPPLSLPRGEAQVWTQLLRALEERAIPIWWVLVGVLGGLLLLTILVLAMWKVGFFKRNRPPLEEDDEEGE

As to `O=C(NC[C@H](NS(=O)(=O)c1ccccc1)[PH](=O)O)c1ccc(OCCC2CCNCC2)cc1`, the apparent permeability coefficient (Papp) in data set [1] was less than 0.01 ×10⁻⁶ cm/s. Also, the IC50 in data set [2] (read-out: IC50) was found to be 1.2 nM.

For the compound `O=C(NC[C@@H](NS(=O)(=O)c1ccccc1)[PH](=O)O)c1ccc(OCCC2CCNCC2)cc1`, the apparent permeability (Papp) in data set [1] is less than 0.01 ×10⁻⁶ cm/s. For the same compound, the IC50 in data set [2] (read-out: IC50) was 6.3 nM.

`O=C(NC[C@H](NS(=O)(=O)c1ccccc1)P(=O)(O)O)c1ccc(OCCC2CCNCC2)cc1`: the apparent permeability coefficient (Papp) in data set [1] was less than 0.01 ×10⁻⁶ cm/s. In data set [2] (read-out: IC50), the IC50 came out at 22.7 nM.

For the compound `O=C(NC[C@@H](NS(=O)(=O)c1ccccc1)P(=O)(O)O)c1ccc(OCCC2CCNCC2)cc1`, in data set [1], the apparent permeability (Papp) is less than 0.01 ×10⁻⁶ cm/s. The IC50 in data set [2] (read-out: IC50) came out at 136 nM.

In the case of `COP(=O)(O)[C@H](CNC(=O)c1ccc(OCCC2CCNCC2)cc1)NS(=O)(=O)c1ccccc1`, the Papp in data set [1] was less than 0.01 ×10⁻⁶ cm/s. Besides, the IC50 in data set [2] (read-out: IC50) came to 3.3 nM.

For the compound `COP(=O)(O)[C@@H](CNC(=O)c1ccc(OCCC2CCNCC2)cc1)NS(=O)(=O)c1ccccc1`, the IC50 in data set [2] (read-out: IC50) stood at 1150 nM.

As to `O=C(NC[C@H](NS(=O)(=O)c1ccccc1)P(O)(O)=S)c1ccc(OCCC2CCNCC2)cc1`, the IC50 in data set [2] (read-out: IC50) was 62.5 nM.

As to `O=C(NC[C@@H](NS(=O)(=O)c1ccccc1)P(O)(O)=S)c1ccc(OCCC2CCNCC2)cc1`, in data set [2] (read-out: IC50), the IC50 came out at 1320 nM.

Take `O=C(NC[C@@H](NS(=O)(=O)c1ccccc1)C(=O)O)c1ccc(OCCC2CCNCC2)cc1`: the IC50 in data set [2] (read-out: IC50) turned out to be 4.4 nM.

For `COP(=O)(OC)[C@H](CNC(=O)c1ccc(OCCC2CCNCC2)cc1)NS(=O)(=O)c1ccccc1`, the IC50 result in data set [2] is reported as “Not Active”.

Consider `COP(=O)(OC)[C@@H](CNC(=O)c1ccc(OCCC2CCNCC2)cc1)NS(=O)(=O)c1ccccc1`, for which, in data set [2], the half-maximal inhibitory concentration (IC50) result was “Not Active”.

For the compound `O=C(NC[C@H](NS(=O)(=O)c1ccccc1)C(=O)O)c1ccc(OCCC2CCNCC2)cc1`, the IC50 in data set [2] (read-out: IC50) was 0.81 nM.

`OC[C@@H](O)[C@@H](O)[C@H](O)[C@H](O)CO` [MANNITOL]: in data set [1], the Papp came out at 2.4 ×10⁻⁶ cm/s.

As to `CCCCS(=O)(=O)N[C@@H](Cc1ccc(OCCCCC2CCNCC2)cc1)C(=O)O` [TIROFIBAN], the Papp in data set [1] was less than 0.01 ×10⁻⁶ cm/s.

For orientation: Papp means a coefficient for how fast a substance crosses the barrier. One may read the IC50 as the midpoint of a concentration-inhibition curve.
